Where no end group is shown, it is not given here.
Target: ACE1 (Homo sapiens, UniProt P12821)
Experiment: In vitro ACE1 inhibition assay
Format: biochemical
Method in brief: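 Commercial WST colorimetric kit, run per the manufacturer's instructions. Test peptides were diluted in PBS to 0.01–100 µM and mixed with substrate buffer and enzyme working solution, then incubated 1 h at 37 °C. Indicator working solution was added for 5 min at room temperature, and absorbance was read at 450 nm. Blanks with and without enzyme were included. Assays were run in triplicate, and IC50 was obtained by nonlinear regression of inhibition against concentration.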

Sequence of ACE1 (P12821 30-1306): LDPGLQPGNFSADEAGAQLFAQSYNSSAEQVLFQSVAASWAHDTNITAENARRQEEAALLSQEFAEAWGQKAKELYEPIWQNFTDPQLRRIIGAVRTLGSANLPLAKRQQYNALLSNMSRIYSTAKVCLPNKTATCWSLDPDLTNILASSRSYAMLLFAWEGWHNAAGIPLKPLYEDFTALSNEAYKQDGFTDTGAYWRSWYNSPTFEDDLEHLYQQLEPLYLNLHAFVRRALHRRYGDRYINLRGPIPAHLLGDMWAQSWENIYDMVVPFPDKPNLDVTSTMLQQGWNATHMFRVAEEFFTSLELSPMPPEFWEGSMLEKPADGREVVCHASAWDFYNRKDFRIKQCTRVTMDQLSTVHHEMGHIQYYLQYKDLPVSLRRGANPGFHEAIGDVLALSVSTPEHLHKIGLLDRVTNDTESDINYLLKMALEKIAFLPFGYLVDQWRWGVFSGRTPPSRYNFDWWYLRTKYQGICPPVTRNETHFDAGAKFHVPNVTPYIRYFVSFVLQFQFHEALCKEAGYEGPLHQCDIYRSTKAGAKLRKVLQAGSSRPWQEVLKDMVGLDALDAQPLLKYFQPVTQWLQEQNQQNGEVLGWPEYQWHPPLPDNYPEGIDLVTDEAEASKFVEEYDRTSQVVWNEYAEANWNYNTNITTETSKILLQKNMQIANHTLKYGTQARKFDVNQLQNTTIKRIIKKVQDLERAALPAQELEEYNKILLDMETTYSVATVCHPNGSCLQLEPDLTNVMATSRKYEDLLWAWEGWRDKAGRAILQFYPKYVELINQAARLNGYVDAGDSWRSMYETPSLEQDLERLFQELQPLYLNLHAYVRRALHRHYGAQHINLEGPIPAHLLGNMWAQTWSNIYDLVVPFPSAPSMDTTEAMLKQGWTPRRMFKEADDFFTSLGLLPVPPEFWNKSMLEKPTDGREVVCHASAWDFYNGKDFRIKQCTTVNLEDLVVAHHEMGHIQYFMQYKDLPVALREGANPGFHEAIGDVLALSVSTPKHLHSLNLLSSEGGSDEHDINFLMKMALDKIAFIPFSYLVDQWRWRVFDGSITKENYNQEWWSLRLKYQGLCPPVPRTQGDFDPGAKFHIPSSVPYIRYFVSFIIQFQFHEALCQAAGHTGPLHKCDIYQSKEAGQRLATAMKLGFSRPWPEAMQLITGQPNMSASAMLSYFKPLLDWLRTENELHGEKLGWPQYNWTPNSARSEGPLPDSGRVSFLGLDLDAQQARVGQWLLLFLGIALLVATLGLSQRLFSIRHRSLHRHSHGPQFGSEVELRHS

Row | Compound | IC50
1 | CC(C)C[C@H](NC(=O)[C@H](Cc1ccccc1)NC(=O)[C@H](CCCCN)NC(=O)[C@H](Cc1ccccc1)NC(=O)[C@H](CC(N)=O)NC(=O)[C@@H](NC(=O)[C@@H]1CCCN1)C(C)C)C(=O)N[C@@H](CO)C(=O)N[C@@H](Cc1cnc[nH]1)C(=O)O [Hp-F, Hemopressin-F] | 6.22 ± 0.44 µM
2 | CC(C)C[C@H](NC(=O)[C@H](CC(C)C)NC(=O)[C@H](CCCCN)NC(=O)[C@H](Cc1ccccc1)NC(=O)[C@H](CC(N)=O)NC(=O)[C@@H](NC(=O)[C@@H]1CCCN1)C(C)C)C(=O)N[C@@H](CO)C(=O)N[C@@H](Cc1c[nH]cn1)C(=O)O [Hp-L, Hemopressin-L] | 3.86 ± 0.87 µM
3 | RVDPVNFKFLSH [RVD-Hp-F, RVD-Hemopressin-F] | 12.4 ± 2.92 µM
4 | RVDPVNFKLLSH [RVD-Hp-L, RVD-Hemopressin-L] | 2.52 ± 0.11 µM
5 | VDPVNFKFLSH [VD-Hp-F, VD-Hemopressin-F] | 10.8 ± 0.79 µM
6 | VDPVNFKLLSH [VD-Hp-L, VD-Hemopressin-L] | 4.54 ± 0.83 µM

From publication PMC11579378 (Scientific Reports, 2024)
